Experimental data published in ChEMBL document CHEMBL4680326, “Hit-to-lead optimization on aryloxybenzamide derivative virtual screening hit against SIRT” (Bioorg Med Chem, 2021).

Tests used:
[1] = target: T1, NAD-dependent protein deacetylase sirtuin-1 (Homo sapiens) (UniProt Q96EB6); assay: Inhibition of recombinant N-terminal tagged human SIRT1 expressed in Escherichia coli at 100 uM using Fluor De Lys SIRT1 as substrate preincubated for 30 mins followed by substrate addition and measured after 1 hr in presence of NAD+ by fluorescence assay relative to control; conditions: time 90.0 min
T1 sequence (whole entry): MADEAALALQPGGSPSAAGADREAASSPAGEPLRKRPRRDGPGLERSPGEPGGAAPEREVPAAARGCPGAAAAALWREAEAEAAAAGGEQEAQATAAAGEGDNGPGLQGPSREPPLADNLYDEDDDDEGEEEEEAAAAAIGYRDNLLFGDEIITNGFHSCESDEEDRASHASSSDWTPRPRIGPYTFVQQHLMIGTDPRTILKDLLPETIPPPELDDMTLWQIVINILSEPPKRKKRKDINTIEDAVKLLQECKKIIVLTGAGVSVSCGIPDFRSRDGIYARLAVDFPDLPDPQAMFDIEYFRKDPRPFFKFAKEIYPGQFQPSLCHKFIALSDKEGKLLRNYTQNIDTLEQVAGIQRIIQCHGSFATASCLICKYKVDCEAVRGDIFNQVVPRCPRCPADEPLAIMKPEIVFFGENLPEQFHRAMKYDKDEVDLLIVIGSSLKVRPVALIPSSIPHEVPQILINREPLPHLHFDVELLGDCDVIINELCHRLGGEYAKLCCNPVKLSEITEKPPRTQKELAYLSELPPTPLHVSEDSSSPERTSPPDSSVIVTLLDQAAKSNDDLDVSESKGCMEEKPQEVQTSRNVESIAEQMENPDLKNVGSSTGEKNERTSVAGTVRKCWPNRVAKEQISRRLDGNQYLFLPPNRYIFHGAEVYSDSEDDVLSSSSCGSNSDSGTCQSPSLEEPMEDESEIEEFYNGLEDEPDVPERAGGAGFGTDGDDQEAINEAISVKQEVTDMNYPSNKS
Outline: (§1)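 Human recombinant SIRT enzyme and compound (1% v/v final DMSO) in SIRT assay buffer were preincubated at 37 °C for 30 min. NAD⁺ and Fluor de Lys deacetylase substrate were then added. Fluorescence was read at excitation 360 nm, emission 460 nm. % inhibition was taken from inhibited wells relative to control wells.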

MCF7 [2] = assay: Cytotoxicity against human MCF7 cells assessed as reduction in cell viability measured after 72 hrs by MTT assay; type: functional, cell-based; conditions: MCF7, 72 h
Outline: (§2)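 MCF-7 cells were grown in DMEM with 10% FBS and 1% penicillin–streptomycin to 70% confluency. 180 µl of a 5 × 10⁴ cells/ml suspension was seeded per well and held 24 h at 37 °C in 5% CO₂. Cells were exposed to 1, 10, 25, 50, 100 or 200 µM, then treated with MTT (5 mg/ml) for 4 h and read at 540 nm. Untreated cells served as control. Done in triplicate; IC50 from linear regression of concentration vs % viable cells.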

MCF7 [3] = assay: Cytotoxicity against human MCF7 cells assessed as reduction in cell viability measured after 48 hrs by MTT assay; type: functional, cell-based; conditions: MCF7, 48 h; outline: as §2
[4] = target: T2, NAD-dependent protein deacetylase sirtuin-2 (Homo sapiens) (UniProt Q8IXJ6); assay: Inhibition of recombinant N-terminal tagged human SIRT2 expressed in Escherichia coli at 100 uM using Fluor De Lys SIRT2 as substrate preincubated for 30 mins followed by substrate addition and measured after 1 hr in presence of NAD+ by fluorescence assay relative to control; conditions: time 90.0 min; outline: as §1
T2 sequence (whole entry): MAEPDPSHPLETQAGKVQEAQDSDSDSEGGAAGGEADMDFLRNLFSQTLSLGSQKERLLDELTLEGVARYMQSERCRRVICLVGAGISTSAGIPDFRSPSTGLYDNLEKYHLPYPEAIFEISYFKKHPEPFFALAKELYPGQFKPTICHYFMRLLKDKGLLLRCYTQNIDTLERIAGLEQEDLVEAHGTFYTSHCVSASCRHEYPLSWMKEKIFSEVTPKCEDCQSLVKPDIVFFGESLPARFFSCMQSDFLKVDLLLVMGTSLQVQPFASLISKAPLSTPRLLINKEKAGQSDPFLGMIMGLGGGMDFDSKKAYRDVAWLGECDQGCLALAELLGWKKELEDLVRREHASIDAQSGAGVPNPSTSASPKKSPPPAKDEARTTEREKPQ

[5] = target: T3, NAD-dependent protein deacetylase sirtuin-3, mitochondrial (Homo sapiens) (UniProt Q9NTG7); assay: Inhibition of recombinant N-terminal tagged human SIRT3 (102 to 399 residues) expressed in Escherichia coli at 300 uM using Fluor De Lys SIRT2 as substrate preincubated for 30 mins followed by substrate addition and measured after 1 hr in presence of NAD+ by fluorescence assay relative to control; conditions: time 90.0 min; outline: as §1
T3 sequence (whole entry): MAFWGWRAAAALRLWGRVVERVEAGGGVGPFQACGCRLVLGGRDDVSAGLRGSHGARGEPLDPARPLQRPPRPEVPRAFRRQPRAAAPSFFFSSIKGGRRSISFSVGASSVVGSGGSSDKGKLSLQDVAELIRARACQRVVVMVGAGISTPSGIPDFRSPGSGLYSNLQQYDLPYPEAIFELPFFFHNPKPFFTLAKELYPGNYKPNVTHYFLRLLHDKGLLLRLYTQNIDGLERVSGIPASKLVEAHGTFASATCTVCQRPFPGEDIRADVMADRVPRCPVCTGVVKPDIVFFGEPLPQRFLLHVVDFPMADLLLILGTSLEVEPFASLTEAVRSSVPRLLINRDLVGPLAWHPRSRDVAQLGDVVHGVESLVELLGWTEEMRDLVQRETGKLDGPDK

[6] = target: T1, NAD-dependent protein deacetylase sirtuin-1 (Homo sapiens); assay: Inhibition of recombinant N-terminal tagged human SIRT1 expressed in Escherichia coli at 300 uM using Fluor De Lys SIRT1 as substrate preincubated for 30 mins followed by substrate addition and measured after 1 hr in presence of NAD+ by fluorescence assay relative to control; conditions: time 90.0 min; outline: as §1
[7] = target: T2, NAD-dependent protein deacetylase sirtuin-2 (Homo sapiens); assay: Inhibition of recombinant N-terminal tagged human SIRT2 expressed in Escherichia coli at 300 uM using Fluor De Lys SIRT2 as substrate preincubated for 30 mins followed by substrate addition and measured after 1 hr in presence of NAD+ by fluorescence assay relative to control; conditions: time 90.0 min; outline: as §1

| Compound | inhibition [1] [%] | inhibition [4] [%] | inhibition [5] [%] | inhibition [6] [%] | inhibition [7] [%] | IC50 (MCF7 [2]) [µM] | IC50 (MCF7 [3]) [µM] |
| --- | --- | --- | --- | --- | --- | --- | --- |
| Cc1ccc(C(=O)Nc2ccc(S(=O)(=O)O)c3cc(S(=O)(=O)O)cc(S(=O)(=O)O)c23)cc1NC(=O)c1cccc(NC(=O)Nc2cccc(C(=O)Nc3cc(C(=O)Nc4ccc(S(=O)(=O)O)c5cc(S(=O)(=O)O)cc(S(=O)(=O)O)c45)ccc3C)c2)c1 | – | 98.4 | – | – | – | – | – |
| O=C(Nc1ccc2ccccc2c1)c1cccc(Oc2ncccn2)c1 | 36.1 | 17.1 | – | – | – | – | – |
| CC(=O)c1ccc(NC(=O)c2ccc(Oc3ccccc3)cc2)cc1 | 36.1 | – | – | – | – | – | – |
| NC(=O)c1ccc(NC(=O)c2ccc(Oc3ccccc3)cc2)cc1 | 46 | – | – | – | – | 356 | 524 |
| O=C(c1ccc(Oc2ccccc2)cc1)N1CCc2ccccc2C1 | 21.5 | – | – | – | – | – | – |
| Cc1ccc(Oc2cccc(C(=O)N[C@@H](C)c3ccccc3)c2)nn1 | – | – | 18.2 | 31.4 | 42.5 | > 1000 | 328 |

Second part, led by results:

| inhibition [1] [%] | inhibition [4] [%] | inhibition [5] [%] | inhibition [6] [%] | inhibition [7] [%] | Compound | IC50 (MCF7 [2]) [µM] | IC50 (MCF7 [3]) [µM] |
| --- | --- | --- | --- | --- | --- | --- | --- |
| 47.2 | 51.6 | – | – | – | ON=C(c1cccc(Oc2ccccc2)c1)N1CCc2ccccc2C1 | 33.1 | 41.1 |
| 56.5 | 10.8 | – | – | – | O=C(c1cccc(Oc2ccccc2)c1)N1CCc2ccccc2C1 | 147 | 159 |
| – | 11.1 | – | – | – | CC(=O)c1ccc(NC(=O)c2cccc(Oc3ccccc3)c2)cc1 | – | – |
| 48.1 | – | – | – | – | CC(C)N1CCN(C(=O)c2cccc(Oc3ccccc3)c2)CC1 | 321 | 465 |
